Values joined by “and” are separate entries in the source; they are usually repeats but may differ in a detail not shown here. Equal entries are not always repeated.
Legend:
[1] = system: selected advanced solid tumors; experiment: Phase 1b efficacy; format: in vivo, human; conditions: for ORR, % (95% CI) / ir-ORR, % (95% CI): confirmed
Outline: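 Oral test compound 200–400 mg QD plus anti-PD-1 antibody 2 mg/kg IV Q3W in patients with measurable or evaluable disease. Investigator assessed best response per RECIST v1.1, with immune-related response also evaluated. ORR used confirmed responses with two-sided 95% CI (Clopper–Pearson exact binomial). All patients receiving ≥1 dose were analysed. PD-L1 status came from screening tissue tested locally.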

[2] = system: PD-1/PD-L1 inhibitor-refractory advanced solid tumors; experiment: Phase 2 efficacy; format: in vivo, human; conditions: PD-1/PD-L1 IR
Outline: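 Oral test compound 300 mg QD plus anti-PD-1 antibody 200 mg IV Q3W. PD-1/PD-L1 IR cohort: progression on anti-PD-1/PD-L1 (RECIST or irRC). prOVCA cohort: progression ≤6 months after ≥4 platinum cycles. PDA cohort: ≥1 prior systemic line. Investigator assessed best response per RECIST v1.1 and irRC. ORR used confirmed responses with Clopper–Pearson 95% CI; all dosed patients. Screening tissue was profiled for MSI/MMR, TMB and gene expression.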

Structure (SMILES): Cc1cccc(Cn2nc(C3CC3)c3c(NC(=O)c4cnc5cc(OCCN6CCN(C)CC6)ccn45)cccc32)n1 [ARRY-382]
- Median OS ([1]; 200-mg cohort): 14.7 [95% CI, 5.2–not reached (NR)] months
- Median PFS ([1]; 200-mg cohort): 4.7 (95% CI, 1.4–33.1) months
- Median irPFS per irRC ([1]; 200-mg cohort): 3.0 (95% CI, 1.4–16.1) months
- DOR of confirmed PR ([1]; 200-mg cohort, 1 patient with MSI-High PDA): 29.2 months
- Median OS ([1]; 300-mg cohort): 6.5 (95% CI, 1.0–NR) months
- Median PFS ([1]; 300-mg cohort): 2.3 (95% CI, 1.3–5.7) months
- Median irPFS per irRC ([1]; 300-mg cohort): 2.5 (95% CI, 1.4–7.1) months
- DOR of confirmed PR ([1]; 300-mg cohort, 1 patient with ovarian cancer): 3.1 months
- Median OS ([1]; 400-mg cohort): 7.4 (95% CI, 2.1–14.1) months
- Median PFS ([1]; 400-mg cohort): 1.4 (95% CI, 0.5–2.6) months
- Median irPFS per irRC ([1]; 400-mg cohort): 1.3 (95% CI, 0.5–1.5) months
- Best overall response: CR ([1]; ARRY-382 200 mg, N = 6): 0 (0.0) n (%)
- Best overall response: NE ([1]; ARRY-382 200 mg, N = 6): 1 (16.7) n (%)
- Best overall response: PD ([1]; ARRY-382 200 mg, N = 6): 1 (16.7) n (%)
- Best overall response: PR ([1]; ARRY-382 200 mg, N = 6): 1 (16.7) n (%)
- Best overall response: SD ([1]; ARRY-382 200 mg, N = 6): 3 (50.0) n (%)
- Immune-related best overall response: CR ([1]; ARRY-382 200 mg, N = 6): 0 (0.0) n (%)
- Immune-related best overall response: NE ([1]; ARRY-382 200 mg, N = 6): 1 (16.7) n (%)
- Immune-related best overall response: PD ([1]; ARRY-382 200 mg, N = 6): 1 (16.7) n (%)
- Immune-related best overall response: PR ([1]; ARRY-382 200 mg, N = 6): 1 (16.7) n (%)
- Immune-related best overall response: SD ([1]; ARRY-382 200 mg, N = 6): 3 (50.0) n (%)
- Best overall response: CR ([1]; ARRY-382 300 mg, N = 6): 0 (0.0) n (%)
- Best overall response: NE ([1]; ARRY-382 300 mg, N = 6): 0 (0.0) n (%)
- Best overall response: PD ([1]; ARRY-382 300 mg, N = 6): 3 (50.0) n (%)
- Best overall response: PR ([1]; ARRY-382 300 mg, N = 6): 1 (16.7) n (%)
- Best overall response: SD ([1]; ARRY-382 300 mg, N = 6): 2 (33.3) n (%)
- Immune-related best overall response: CR ([1]; ARRY-382 300 mg, N = 6): 0 (0.0) n (%)
- Immune-related best overall response: NE ([1]; ARRY-382 300 mg, N = 6): 2 (33.3) n (%)
- Immune-related best overall response: PD ([1]; ARRY-382 300 mg, N = 6): 0 (0.0) n (%)
- Immune-related best overall response: PR ([1]; ARRY-382 300 mg, N = 6): 1 (16.7) n (%)
- Immune-related best overall response: SD ([1]; ARRY-382 300 mg, N = 6): 3 (50.0) n (%)
- Best overall response: CR ([1]; ARRY-382 400 mg, N = 7): 0 (0.0) n (%)
- Best overall response: NE ([1]; ARRY-382 400 mg, N = 7): 2 (28.6) n (%)
- Best overall response: PD ([1]; ARRY-382 400 mg, N = 7): 5 (71.4) n (%)
- Best overall response: PR ([1]; ARRY-382 400 mg, N = 7): 0 (0.0) n (%)
- Best overall response: SD ([1]; ARRY-382 400 mg, N = 7): 0 (0.0) n (%)
- Immune-related best overall response: CR ([1]; ARRY-382 400 mg, N = 7): 0 (0.0) n (%)
- Immune-related best overall response: NE ([1]; ARRY-382 400 mg, N = 7): 4 (57.1) n (%)
- Immune-related best overall response: PD ([1]; ARRY-382 400 mg, N = 7): 1 (14.3) n (%)
- Immune-related best overall response: PR ([1]; ARRY-382 400 mg, N = 7): 0 (0.0) n (%)
- Immune-related best overall response: SD ([1]; ARRY-382 400 mg, N = 7): 2 (28.6) n (%)
- Best overall response: CR ([1]; Total, N = 19): 0 (0.0) n (%)
- Best overall response: NE ([1]; Total, N = 19): 3 (15.8) n (%)
- Best overall response: PD ([1]; Total, N = 19): 9 (47.4) n (%)
- Best overall response: PR ([1]; Total, N = 19): 2 (10.5) n (%)
- Best overall response: SD ([1]; Total, N = 19): 5 (26.3) n (%)
- Immune-related best overall response: CR ([1]; Total, N = 19): 0 (0.0) n (%)
- Immune-related best overall response: NE ([1]; Total, N = 19): 7 (36.8) n (%)
- Immune-related best overall response: PD ([1]; Total, N = 19): 2 (10.5) n (%)
- Immune-related best overall response: PR ([1]; Total, N = 19): 2 (10.5) n (%)
- Immune-related best overall response: SD ([1]; Total, N = 19): 8 (42.1) n (%)
- ORR, % (95% CI) ([1]; ARRY-382 200 mg, N = 6): 16.7 (0.4–64.1) %
- ir-ORR, % (95% CI) ([1]; ARRY-382 200 mg, N = 6): 16.7 (0.4–64.1) %
- ORR, % (95% CI) ([1]; ARRY-382 300 mg, N = 6): 16.7 (0.4–64.1) %
- ir-ORR, % (95% CI) ([1]; ARRY-382 300 mg, N = 6): 16.7 (0.4–64.1) %
- ORR, % (95% CI) ([1]; ARRY-382 400 mg, N = 7): 0.0 (0.0–41.0) %
- ir-ORR, % (95% CI) ([1]; ARRY-382 400 mg, N = 7): 0.0 (0.0–41.0) %
- ORR, % (95% CI) ([1]; Total, N = 19): 10.5 (1.3–33.1) %
- ir-ORR, % (95% CI) ([1]; Total, N = 19): 10.5 (1.3–33.1) %
- Median OS [2]: 12.4 (95% CI, 3.6–NR) months
- Median PFS [2]: 1.6 (95% CI, 1.3–4.4) months
- Median irPFS per irRC [2]: 1.5 (95% CI, 1.3–4.3) months
- Best overall response: CR ([2]; N = 19): 0 (0.0) n (%)
- Best overall response: NE ([2]; N = 19): 2 (10.5) n (%)
- Best overall response: PD ([2]; N = 19): 9 (47.4%) n (%) and 9 (47.4) n (%)
- Best overall response: PR ([2]; N = 19): 0 (0.0) n (%)
- Best overall response: SD ([2]; N = 19): 8 (42.1%) n (%) and 8 (42.1) n (%)
- Immune-related best overall response: CR ([2]; N = 19): 0 (0.0) n (%)
- Immune-related best overall response: NE ([2]; N = 19): 11 (57.9) n (%)
- Immune-related best overall response: PD ([2]; N = 19): 1 (5.3) n (%)
- Immune-related best overall response: PR ([2]; N = 19): 0 (0.0) n (%)
- Immune-related best overall response: SD ([2]; N = 19): 7 (36.8) n (%)
- ORR, % (95% CI) ([2]; confirmed, N = 19): 0.0 (0.0–17.6) %
- ir-ORR, % (95% CI) ([2]; confirmed, N = 19): 0.0 (0.0–17.6) %

Source: publication PMC9359741 (Clinical Cancer Research, 2022)
